Results from different studies.
Compare with care: the assays were run in different laboratories.
CA2: Carbonic anhydrase 2 (CA2, Homo sapiens, UniProt P00918)
OPRD1: Delta-type opioid receptor (OPRD1, Homo sapiens, UniProt P41143)

SMILES | target | effect on | action | method | notes | quantity | value
COC(=O)c1cc(N(C)C(=O)c2ccn3ncc(-c4ccc(C(=O)O)cc4)c3c2)ccc1Cl | Receptor tyrosine-protein kinase erbB-2 (ERBB2, Homo sapiens, UniProt P04626) | enzyme activity | inhibitor | – | – | IC50 | > 30000 nM
COc1ccc(S(=O)(=O)Oc2ccc(C=NNC(=O)c3ccc(F)cc3)cc2OC)cc1 | CA2 | enzyme activity | inhibitor | absorbance | – | IC50 | 23.2 nM
CNC(=O)c1ccc(-c2cnn3ccc(C(=O)N(C)c4ccc(Cl)c(C(=O)OC)c4)cc23)cc1 | Tyrosine-protein kinase ABL1 (ABL1, Homo sapiens, UniProt P00519) | enzyme activity | inhibitor | – | – | IC50 | > 30000 nM
O=C1CCc2ccccc2O1 | Carbonic anhydrase (Vibrio cholerae serotype O1, UniProt Q9KMP6) | enzyme activity | inhibitor | stopped-flow | – | Ki | 8900 nM
O=C(N[C@H]1CC[C@@]2(O)[C@H]3Cc4ccc(O)c5c4[C@@]2(CCN3CC2CC2)[C@H]1O5)c1ccc(F)s1 | OPRD1 | ligand displacement | – | radioligand | cell membranes | Ki | 31.4 nM
COc1ccc(S(=O)(=O)Oc2cc(OC)ccc2C=NNC(=O)c2ccc(F)cc2)cc1 | CA2 | enzyme activity | inhibitor | absorbance | – | IC50 | 141 nM
CS(=O)(=O)c1ccc(C(=O)N[C@H]2CC[C@@]3(O)[C@H]4Cc5ccc(O)c6c5[C@@]3(CCN4CC3CC3)[C@H]2O6)s1 | OPRD1 | ligand displacement | – | radioligand | cell membranes | Ki | 27 nM
COc1ccc2[nH]c(C)c(CC[N+](C)(C)C)c2c1 | 5-hydroxytryptamine receptor 3A (HTR3A, Homo sapiens, UniProt P46098) | ligand displacement | – | radioligand | – | Ki | ~2600 nM
